Assay outcomes as filed in PubChem.
TNAP act hiacc: activators of human TNAP at high phosphate acceptor concentration. P05186. purified TNAP, CDP-star luminescence, 1 M DEA, 30 min; hits give high values; 0 = EDTA background, 1 = DMSO-only activity. activation factor at 20 µM. 200,000 tested, under 10 active. AID 1136;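 active = activation factor at least 2 at 20 µM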
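Test system – human TNAP · Doses – 20 µM single point · Incubation – 30 min, room temperature · Signal – luminescent substrate turnover signal · Read-out basis – activation factor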
ABCG2 inh: inhibitors of human ABCG2 transporter, ABCB1 counter-screen. Q9UNQ0. IgMXP3 cells, JC-1 efflux, flow cytometry. inhibition, % at 6.6 µM. hit rate 0.1% among 190,000;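 active = inhibition above 80%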
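System: two drug-resistant human cell lines, ABCG2 and ABCB1; controls: nicardipine high and DMSO low controls; times: 10 min exposure at 25 °C with rotation, no wash; detection: flow cytometry of retained JC-1 fluorescence; read-out basis: percent efflux inhibition, scaled nicardipine 100% to DMSO 0%; doses: one concentration, 6.6 µM final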
ABCB1 inh: human ABCB1 inhibition, ABCG2 as counter-screen | CCRF-Adr cells, JC-1 efflux, flow cytometry | P08183 | AID 1326 | inhibition, % at 6.6 µM | hit rate 0.067% among 190,000; in the data active = inhibition above about 40%;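 also: higher value means more JC-1 retained so stronger ABCB1 efflux block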
Target sequence (P08183 whole entry, looked up): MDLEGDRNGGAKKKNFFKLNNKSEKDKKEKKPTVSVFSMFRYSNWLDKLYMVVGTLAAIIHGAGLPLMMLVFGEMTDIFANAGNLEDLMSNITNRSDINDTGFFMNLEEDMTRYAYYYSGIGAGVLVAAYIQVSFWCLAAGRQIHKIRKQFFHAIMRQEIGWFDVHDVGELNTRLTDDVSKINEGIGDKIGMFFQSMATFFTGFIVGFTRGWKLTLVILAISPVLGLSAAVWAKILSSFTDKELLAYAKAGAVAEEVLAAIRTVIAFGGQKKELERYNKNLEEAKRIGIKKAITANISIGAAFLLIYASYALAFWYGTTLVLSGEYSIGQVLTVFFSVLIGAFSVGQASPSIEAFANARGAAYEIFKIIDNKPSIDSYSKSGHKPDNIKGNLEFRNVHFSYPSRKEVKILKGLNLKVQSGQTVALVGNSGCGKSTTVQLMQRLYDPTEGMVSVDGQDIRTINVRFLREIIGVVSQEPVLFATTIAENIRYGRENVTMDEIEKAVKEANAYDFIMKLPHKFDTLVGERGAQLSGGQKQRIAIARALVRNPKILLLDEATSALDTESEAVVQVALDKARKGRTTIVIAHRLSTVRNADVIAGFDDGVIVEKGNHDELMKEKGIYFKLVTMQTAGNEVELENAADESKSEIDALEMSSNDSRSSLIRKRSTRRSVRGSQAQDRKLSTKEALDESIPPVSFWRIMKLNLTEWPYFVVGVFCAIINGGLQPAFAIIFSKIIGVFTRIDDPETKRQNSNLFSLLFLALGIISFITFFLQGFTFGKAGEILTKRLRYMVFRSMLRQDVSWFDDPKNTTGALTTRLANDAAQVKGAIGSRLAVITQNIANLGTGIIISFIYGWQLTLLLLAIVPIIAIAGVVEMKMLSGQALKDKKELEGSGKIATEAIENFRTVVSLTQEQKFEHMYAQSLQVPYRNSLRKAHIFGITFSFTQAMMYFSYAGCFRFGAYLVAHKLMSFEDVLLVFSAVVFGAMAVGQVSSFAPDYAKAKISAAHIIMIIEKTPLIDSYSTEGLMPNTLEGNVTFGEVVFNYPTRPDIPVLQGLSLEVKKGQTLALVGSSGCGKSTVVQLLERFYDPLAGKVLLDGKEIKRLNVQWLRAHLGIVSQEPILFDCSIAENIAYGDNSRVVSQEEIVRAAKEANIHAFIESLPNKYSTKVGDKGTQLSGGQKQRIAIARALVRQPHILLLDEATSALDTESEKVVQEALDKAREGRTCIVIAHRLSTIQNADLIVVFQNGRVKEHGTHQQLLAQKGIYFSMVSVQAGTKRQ
TNAP inh hiacc: blocks human TNAP under high phosphate acceptor concentration; hit rate 0.03% among 200,000; inhibition, % at 20 µM; AID 1135; purified TNAP, CDP-star luminescence, 1 M DEA; P05186;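 active = over 50% inhibition of tissue-nonspecific alkaline phosphatase at 20 µM in the single-dose screen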
TNAP inh noacc: TNAP (human) inhibition, acceptor-free conditions; hit rate 0.26% among 200,000; purified TNAP, CDP-star luminescence, 30 min; AID 1012; P05186; inhibition, % at 20 µM;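 active = tissue-nonspecific alkaline phosphatase inhibition above about 50% at 20 µM in the single-dose screen, limit read from the data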
ABCB1 confirm: confirmation of human ABCB1 transporter inhibitors, ABCG2 counter-screen; inhibition, % at 6.6 µM; AID 1451; shares compounds with ABCG2 inh; hit rate 7% among 270; CCRF-Adr cells, JC-1 efflux, flow cytometry;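 active = inhibition of pump activity above 50%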
ABCG2 single pt: confirmation of human ABCG2 transporter inhibitors, ABCB1 counter-screen; shares compounds with ABCG2 inh; IgMXP3 cells, JC-1 efflux, flow cytometry; AID 1453; inhibition, % at 6.6 µM; hit rate 6% among 270;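 active = inhibition above 50%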
IgMXP3 fluor: compound fluoresces at 488/530 nm in IgMXP3 cells; shares compounds with ABCG2 inh; compound autofluorescence 488/530 nm, flow; hits give high values; fluorescence at 6.6 µM; hit rate 30% among 270; AID 1480;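 active = fluorescence in ABCG2-expressing cells above the plate's control-well mean plus 3 SD, cut at about 15 in these data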
CCRF autofluor: counter-screen for ABCB1 inhibitors: compound fluorescence in CCRF-Adr cells | shares compounds with ABCG2 inh | compound autofluorescence 488/530 nm, flow cytometry; hits give high values | fluorescence at 6.6 µM | hit rate 30% among 270;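 active = fluorescence beyond the plate control mean plus 3 SD, with a fluorescence-to-maximum score over 2, cut at about 25 in these data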
Each line names hits and unclear results; the compound was inactive in the other large screens (follow-up assays come after a bar, where shown). Only some compounds are listed: those with a hit (about 0.41% of all), similar ones and a draw of the others.

CN(C)CCNCCCOc1ccccc1-c1ccccc1	none
COc1ccc(-n2nnnc2SCC(=O)c2cccc(OC)c2)cc1	none
COc1cc(/C=C2/CCC/C(=C\c3cc(O)c(OC)c(Cl)c3)C2=O)cc(Cl)c1O	TNAP inh hiacc 53, TNAP inh noacc 52
COCCN1Cc2cccc(C(=O)Nc3cc(C)cc(C)c3)c2C1=O	ABCG2 inh 82
COC(=O)C1=C(C)NC(C)=C(C(=O)OC)C1c1ccc(-c2cccc(Cl)c2Cl)o1	ABCG2 inh 85 | ABCB1 confirm inactive | ABCG2 single pt inactive | IgMXP3 fluor inactive | CCRF autofluor inactive
CCOC(=O)c1cccc(NC(=O)c2cnc3ccccc3n2)c1	ABCG2 inh 91 | ABCB1 confirm inactive | ABCG2 single pt 68 | IgMXP3 fluor inactive | CCRF autofluor inactive
COc1cc(/C=C2\CC/C(=C\c3cc(OC)c(O)c(OC)c3)C2=O)cc(OC)c1O	TNAP inh hiacc 57, TNAP inh noacc 61
COc1ccccc1-c1nnc2n1N=C(c1ccc(O)c(O)c1)CS2	TNAP inh noacc 67
CCOC(=O)C1=C(C)NC(C)=C(C(=O)OCC)C1C(=O)OCC(=O)c1ccc2c(c1)OCCO2	none
COc1cc(-c2cc(N3C(=O)Nc4ccccc4N3O)n[nH]2)cc(OC)c1OC	none
Cc1nc2cc3c(cc2c(C)c1C(=O)OC(C)C)OCO3	none
CCOc1ccc(OCC)c(NC(=O)CN2CCN(c3cccc(C)c3)CC2)c1	none | ABCB1 confirm inactive | ABCG2 single pt inactive | IgMXP3 fluor inactive | CCRF autofluor inactive
COCCCn1c(SCC(=O)Nc2cccc(C(=O)OC)c2)nnc1-c1ccncc1	none
CC(C)(C)NC(=O)C(OC(=O)c1cccs1)c1ccc(F)cc1 (stereo not given)	none
COc1cccc(-c2n[nH]c3c2CCC3)c1	none
CS(=O)(=O)Nc1ccc(C(=O)NCCSCc2c(F)cccc2Cl)cc1	none
CCOC(=O)C1=C(O)/C(=C/c2ccc(OCC(=O)O)c(OC)c2)SC1=Nc1ccc(OCC)cc1	ABCB1 inh 49.7 | ABCB1 confirm inactive | ABCG2 single pt inactive | IgMXP3 fluor inactive | CCRF autofluor inactive
COc1ccc(OC)c(-c2cc(C3CCN(c4ncccc4[N+](=O)[O-])CC3)[nH]n2)c1	none
S=C(NCCc1ccccc1)Nc1ccc(Br)cn1	none
Oc1ccccc1-c1cc(-c2ccc3c(c2)OCCO3)n[nH]1	none
O=C(O)c1csc(-c2cccs2)n1	none
CCOc1ccc(C2=Nn3c(nnc3-c3ccccc3OC)SC2)cc1	none
CN(CC(=O)NCc1ccncc1)S(=O)(=O)c1ccc2ccccc2c1	none
CSc1n[nH]c(NCc2cccs2)n1	TNAP inh noacc 56
O=C(CSc1nnnn1-c1ccc(F)cc1)c1ccc(O)c(O)c1	TNAP inh noacc 75
COc1cc(/C=N/NC(=O)c2ccc(=O)[nH]n2)ccc1O	none
CCN(CC)P(=O)(Nc1cccc(C(F)(F)F)c1)c1ccc(N(C)C)cc1NC(=O)c1ccco1 (stereo not given)	ABCB1 inh 56 | ABCB1 confirm 62 | ABCG2 single pt inactive | IgMXP3 fluor inactive | CCRF autofluor 37
COc1cccc(C2C(C(=O)Nc3nc4ccccc4s3)=C(C)NC3=C2C(=O)CC(C)(C)C3)c1OC (stereo not given)	ABCB1 inh 45 | ABCB1 confirm 59 | ABCG2 single pt inactive | IgMXP3 fluor 29 | CCRF autofluor inactive
O=C(/C=C/c1ccccc1[N+](=O)[O-])NCc1ccc(Cl)cc1	none
COc1ccc(-n2c(CNC(=O)COc3ccc(Cl)cc3Cl)n[nH]c2=S)cc1	none
O=C(NCCCc1ccccc1)Nc1cccc(Cl)c1	ABCG2 inh 94 | ABCB1 confirm inactive | ABCG2 single pt inactive | IgMXP3 fluor inactive | CCRF autofluor inactive
CCc1ccc(OCC(=O)N/N=C(\C)c2ccc(OC(F)F)cc2)cc1	ABCG2 inh 104 | ABCB1 confirm inactive | ABCG2 single pt inactive | IgMXP3 fluor 15 | CCRF autofluor inactive
COC(=O)c1nc(-n2nc(C)cc2C)ccc1Cl	none
COc1ccc(S(=O)(=O)N2CCNC(=O)C2)cc1Br	none
O=C(NCC1OCCc2ccccc21)c1ccc(NC(=O)c2ccc(Cl)cc2Cl)cc1 (stereo not given)	ABCG2 inh 111, ABCB1 inh 95 | ABCB1 confirm inactive | ABCG2 single pt inactive | IgMXP3 fluor inactive | CCRF autofluor inactive
CCn1cc(C(C)NC(=O)Nc2ccc3c(c2)OCO3)c(C)n1 (stereo not given)	none
CCn1c(-c2ccc(C)cc2)n[nH]c1=S	TNAP inh noacc 52
O=C(c1cc2nc(-c3cccs3)cc(C(F)(F)F)n2n1)N1CCCc2ccccc21	ABCG2 inh 100.2
COc1cc(SC)ccc1C(=O)Nc1ccccc1	ABCG2 inh 84 | ABCB1 confirm inactive | ABCG2 single pt inactive | IgMXP3 fluor 18 | CCRF autofluor 30
O=C(NC1CC1)C1CCN(C2CCN(C(=O)Cc3ccc(F)cc3)CC2)CC1	none
CCCCn1c(SCC(=O)c2ccc(O)c(O)c2)nc2ccsc2c1=O	TNAP inh noacc 96
CCC(NC(=O)CCl)c1ccc(C)cc1 (stereo not given)	none | ABCB1 confirm inactive | ABCG2 single pt inactive | IgMXP3 fluor inactive | CCRF autofluor inactive
